Among the data in ChEMBL document CHEMBL1142184, “Treatment and outcomes of infections by methicillin-resistant Staphylococcus aureus at an ambulatory clinic” (2007) are Activity values, retold here.

The test system of assay [1] is Staphylococcus aureus. As to the kind of experiment: Antibacterial activity against methicillin-susceptible Staphylococcus aureus isolates from skin or soft tissue infection outpatients. It is filed as functional. Summed up: (§1)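 Isolates came from S. aureus-positive wound cultures. Clinicians took these at their discretion when resistant infection was suspected, in clinic patients with signs or symptoms of skin or soft tissue infection. Only cases with recorded antibiotic sensitivities were included. Nasal carriage cultures and outside-hospital cases lacking culture data were excluded. Yearly susceptibility trends used the Mantel score test, two-sided.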

Assay [2] deals with Staphylococcus aureus. The experiment in a line: Antibacterial activity against methicillin-resistant Staphylococcus aureus isolates from skin or soft tissue infection outpatients. It is filed as functional. Summed up:
as §1

On to `CC[C@H]1OC(=O)[C@H](C)[C@@H](O[C@H]2C[C@@](C)(OC)[C@@H](O)[C@H](C)O2)[C@H](C)[C@@H](O[C@@H]2O[C@H](C)C[C@H](N(C)C)[C@H]2O)[C@](C)(O)C[C@@H](C)C(=O)[C@H](C)[C@@H](O)[C@]1(C)O` [ERYTHROMYCIN], for which the Activity was 57.9% in the assay with Staphylococcus aureus [1] and 93.8% in the assay on Staphylococcus aureus [2].

The compound `CO[C@H]1/C=C/O[C@@]2(C)Oc3c(C)c(O)c4c(O)c(c(/C=N/N5CCN(C)CC5)c(O)c4c3C2=O)NC(=O)/C(C)=C\C=C\[C@H](C)[C@H](O)[C@@H](C)[C@@H](O)[C@@H](C)[C@H](OC(C)=O)[C@@H]1C` [RIFAMPIN] gave an Activity in the assay with Staphylococcus aureus [1] of 0%.

For the compound `Cc1nnc(SCC2=C(C(=O)O)N3C(=O)[C@@H](NC(=O)Cn4cnnn4)[C@H]3SC2)s1` [CEFAZOLIN], the Activity in the assay with Staphylococcus aureus [1] is 0%; in the assay with Staphylococcus aureus [2] it was 100%.

Regarding `C[C@H]1COc2c(N3CCN(C)CC3)c(F)cc3c(=O)c(C(=O)O)cn1c23.C[C@H]1COc2c(N3CCN(C)CC3)c(F)cc3c(=O)c(C(=O)O)cn1c23.O` [LEVOFLOXACIN], the Activity came out at 0% with Staphylococcus aureus [1] and 33.3% in the assay with Staphylococcus aureus [2].

In the assay on Staphylococcus aureus [1], `O=C(N[C@H](CO)[C@H](O)c1ccc([N+](=O)[O-])cc1)C(Cl)Cl` [CHLORAMPHENICOL] displayed an Activity of 0%.

With `O=C(O)c1cn(C2CC2)c2cc(N3CCNCC3)c(F)cc2c1=O` [CIPROFLOXACIN], the Activity came out at 8.8% in the assay with Staphylococcus aureus [1] and 78.5% in the assay on Staphylococcus aureus [2].

For the compound `CCC[C@@H]1C[C@@H](C(=O)NC(C(C)Cl)[C@H]2O[C@H](SC)[C@H](O)[C@@H](O)[C@H]2O)N(C)C1` (single isomer, unassigned) [CLINDAMYCIN], the Activity in the assay with Staphylococcus aureus [1] was determined as 7%; in the assay on Staphylococcus aureus [2] it was 48.2%.

In the case of `CN(C)[C@@H]1C(O)=C(C(N)=O)C(=O)[C@@]2(O)C(O)=C3C(=O)c4c(O)cccc4[C@@](C)(O)[C@H]3C[C@@H]12` [TETRACYCLINE], the Activity is 0% in the assay with Staphylococcus aureus [1] and 53.8% in the assay on Staphylococcus aureus [2].

On to `CN[C@H](CC(C)C)C(=O)N[C@H]1C(=O)N[C@@H](CC(N)=O)C(=O)N[C@H]2C(=O)N[C@H]3C(=O)N[C@H](C(=O)N[C@H](C(=O)O)c4cc(O)cc(O)c4-c4cc3ccc4O)[C@H](O)c3ccc(c(Cl)c3)Oc3cc2cc(c3O[C@@H]2O[C@H](CO)[C@@H](O)[C@H](O)[C@H]2O[C@H]2C[C@](C)(N)[C@H](O)[C@H](C)O2)Oc2ccc(cc2Cl)[C@H]1O` [VANCOMYCIN], for which the Activity in the assay on Staphylococcus aureus [1] and in the assay with Staphylococcus aureus [2] was 0% in each case.
